Reference: ChEMBL document CHEMBL1153939, “Novel antagonists of serotonin-4 receptors: synthesis and biological evaluation of pyrrolothienopyrazines” (Bioorg Med Chem, 2009)

Experiments:
[1] = target: 5-hydroxytryptamine receptor 4 (Cavia porcellus) (UniProt O70528); assay: Displacement of [3H]GR-113808 from 5HT4 receptor in guinea pig striatum membrane at 10 nM; format: cell membranes
Outline: (§1)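 Guinea pig membranes (15 µg protein/mL) incubated 30 min at 37 °C with 0.6 nM [3H]GR113808 in 50 mM HEPES, pH 7.4, with fixed test concentrations. Nonspecific binding defined with 10 µM serotonin.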

[2] = target: 5-hydroxytryptamine receptor 4 (Cavia porcellus) (UniProt O70528); assay: Displacement of [3H]GR-113808 from 5HT4 receptor in guinea pig striatum membrane at 1 uM; format: cell membranes; outline: as §1
[3] = target: 5-hydroxytryptamine receptor 4 (Cavia porcellus, UniProt O70528); assay: Displacement of [3H]GR-113808 from 5HT4 receptor in guinea pig striatum membrane; format: cell membranes; outline: as §1
Chain of 5-hydroxytryptamine receptor 4 (Cavia porcellus, UniProt O70528) (O70528 whole entry): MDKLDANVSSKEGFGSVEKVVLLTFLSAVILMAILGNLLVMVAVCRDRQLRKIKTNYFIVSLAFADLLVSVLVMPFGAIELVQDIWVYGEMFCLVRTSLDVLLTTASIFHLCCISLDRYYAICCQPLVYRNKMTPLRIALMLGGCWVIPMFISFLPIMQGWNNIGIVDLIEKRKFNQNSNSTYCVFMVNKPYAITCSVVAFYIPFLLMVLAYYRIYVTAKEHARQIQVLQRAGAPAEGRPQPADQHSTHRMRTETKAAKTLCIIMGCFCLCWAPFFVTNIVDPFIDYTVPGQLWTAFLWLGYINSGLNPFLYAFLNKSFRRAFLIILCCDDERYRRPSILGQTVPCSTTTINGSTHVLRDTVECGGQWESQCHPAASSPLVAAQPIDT

[4] = target: T1, 5-hydroxytryptamine receptor 3A (Homo sapiens, UniProt P46098); assay: Binding affinity at 5HT3 receptor
T1 sequence (P46098 whole entry): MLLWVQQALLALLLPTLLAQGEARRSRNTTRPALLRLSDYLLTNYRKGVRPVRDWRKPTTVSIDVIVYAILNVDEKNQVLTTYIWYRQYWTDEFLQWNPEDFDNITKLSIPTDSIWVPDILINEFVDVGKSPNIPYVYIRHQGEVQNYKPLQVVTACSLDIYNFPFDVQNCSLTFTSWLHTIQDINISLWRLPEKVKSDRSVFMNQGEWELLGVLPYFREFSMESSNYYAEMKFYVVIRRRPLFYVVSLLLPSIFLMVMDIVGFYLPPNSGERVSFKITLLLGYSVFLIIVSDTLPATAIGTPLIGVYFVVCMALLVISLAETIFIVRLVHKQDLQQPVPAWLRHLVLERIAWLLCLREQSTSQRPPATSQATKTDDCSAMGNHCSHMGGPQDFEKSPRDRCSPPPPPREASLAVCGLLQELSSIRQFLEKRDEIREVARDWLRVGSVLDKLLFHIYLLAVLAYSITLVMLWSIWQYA

[5] = target: 5-hydroxytryptamine receptor 4 (Homo sapiens, UniProt Q13639); assay: Binding affinity at 5HT4 receptor
Chain of 5-hydroxytryptamine receptor 4 (Homo sapiens, UniProt Q13639) (Q13639 whole entry): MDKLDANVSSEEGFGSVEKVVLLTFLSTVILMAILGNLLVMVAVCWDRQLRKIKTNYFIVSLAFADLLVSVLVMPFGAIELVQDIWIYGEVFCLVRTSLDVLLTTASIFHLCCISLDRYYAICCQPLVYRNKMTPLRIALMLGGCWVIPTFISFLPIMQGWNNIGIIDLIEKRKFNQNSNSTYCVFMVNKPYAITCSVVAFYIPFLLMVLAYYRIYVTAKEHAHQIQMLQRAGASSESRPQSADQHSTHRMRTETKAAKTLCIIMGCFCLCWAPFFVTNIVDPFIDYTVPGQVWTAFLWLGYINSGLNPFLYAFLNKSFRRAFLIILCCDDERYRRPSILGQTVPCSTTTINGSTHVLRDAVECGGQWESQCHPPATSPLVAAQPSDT

Chain of 5-hydroxytryptamine receptor 4 (Cavia porcellus) (O70528 whole entry): as the sequence (O70528 whole entry) above

Structure (SMILES) | inhibition [1] [%] | inhibition [2] [%] | Ki [3] [nM] | Ki [4] [nM] | Ki [5] [nM]
CCN(CC)CCCCOc1nc2ccsc2n2cccc12 | 34 | 100 | 16.2 |  | 
CCC(C)N1CCC(COc2nc3scc(C)c3n3cccc23)CC1 (configuration not stated) | 18 | 100 |  |  | 
CCN(CC)CCOC(=O)c1cc(Cl)c(N)cc1OC |  |  |  | 126 | 
C=CCN1CCC(COc2nc3sccc3n3cccc23)CC1 | 49 | 99 | 29.5 |  | 
c1cc2c(OC3CN4CCC3CC4)nc3ccsc3n2c1 (configuration not stated) | 11 | 53 |  |  | 
CCCCCN1CCC(COc2nc3scc(C)c3n3cccc23)CC1 | 20 | 100 |  |  | 
CN1[C@@H]2CC[C@H]1C[C@@H](OC(=O)c1c[nH]c3ccccc13)C2 [TROPISETRON] |  |  |  |  | 200
CCCCN1CCC(COc2nc3scc(C)c3n3cccc23)CC1 | 75 | 100 | 5.37 |  | 
CCN1CCC(COc2nc3scc(C)c3n3cccc23)CC1 | 30 | 100 | 9.55 |  | 
C=CCN1CCC(COc2nc3scc(C)c3n3cccc23)CC1 | 26 | 100 | 8.51 |  | 
CN(CCOc1nc2ccsc2n2cccc12)Cc1ccccc1 | 2 | 20 |  |  | 
CN1CCC(COc2nc3sccc3n3cccc23)CC1 | 20 | 100 | 38 |  | 
COCCCN1CCC(NC(=O)c2cc(Cl)c(N)c3c2OCC3)CC1 [PRUCALOPRIDE] |  |  |  | 3980 | 
CCCCN1CCC(COC(=O)c2cc(Cl)c(N)c3c2OCCO3)CC1 |  |  |  | 158 | 0.0158
CCCCN1CCC(COc2nc3sccc3n3cccc23)CC1 | 56 | 100 | 20.9 |  | 
Cc1csc2nc(OCC3CCN(C(C)C)CC3)c3cccn3c12 | 30 | 100 | 6.46 |  | 
CCN1CCC(COc2nc3sccc3n3cccc23)CC1 | 0 | 92 |  |  | 
c1ccc(CN2CCC(COc3nc4ccsc4n4cccc34)CC2)cc1 | 0 | 100 | 63.1 |  | 
CCCCCN1CCC(COc2nc3sccc3n3cccc23)CC1 | 13 | 100 | 49 |  | 
CCCCN1CCC(CNC(=O)c2c3n(c4ccccc24)CCCO3)CC1 [PIBOSEROD] |  |  |  | > 1000 | 
C=CCCN1CCC(COc2nc3scc(C)c3n3cccc23)CC1 | 28 | 100 | 11.2 |  | 
Cc1csc2nc(OCC3CCN(Cc4ccccc4)CC3)c3cccn3c12 | 11 | 100 |  |  | 
CCCN1CCC(COc2nc3sccc3n3cccc23)CC1 | 54 | 100 | 11.7 |  | 
COc1cc(N)c(Cl)cc1C(=O)OCCCN1CCCCC1 |  |  |  | 2000 | 31.6
Cc1csc2nc(OCC3CCN(C)CC3)c3cccn3c12 | 13 | 100 |  |  | 
CCCCCNC(=N)N/N=C/c1c[nH]c2ccc(OC)cc12 [TEGASEROD] |  |  |  | > 10000 | 3.98

The remaining lines, values ahead:

inhibition [1] [%] | inhibition [2] [%] | Ki [3] [nM] | Ki [4] [nM] | Ki [5] [nM] | Structure (SMILES)
0 | 38 |  |  |  | c1cc2c(OCCN3CCNCC3)nc3ccsc3n2c1
23 | 100 | 37.2 |  |  | C=CCCN1CCC(COc2nc3ccsc3n3cccc23)CC1
0 | 72 |  |  |  | CCCN1CCCCC1CCOc1nc2ccsc2n2cccc12 (configuration not stated)
0 | 72 |  |  |  | CCCN1CCN(CCOc2nc3ccsc3n3cccc23)CC1
26 | 100 | 12.9 |  |  | Cc1csc2nc(OCCCN3CCCCC3)c3cccn3c12
5 | 90 | 617 |  |  | c1cc2c(OCCC3CCCCN3)nc3ccsc3n2c1 (configuration not stated)
7 | 60 |  |  |  | c1cc2c(OCCN3CCCC3)nc3ccsc3n2c1
1 | 50 |  |  |  | CCCCN1CCC(Oc2nc3ccsc3n3cccc23)CC1
30 | 100 | 52.5 |  |  | c1cc2c(OCCCN3CCCCC3)nc3ccsc3n2c1
55 | 99 | 25.7 |  |  | CCCCCN1CCC(COc2nc3ccsc3n3cccc23)CC1
2 | 56 |  |  |  | CCC(C)N1CCC(COc2nc3ccsc3n3cccc23)CC1 (configuration not stated)
0 | 82 |  |  |  | CCCCN1CCCC(COc2nc3ccsc3n3cccc23)C1 (configuration not stated)
38 | 100 | 18.2 |  |  | CC(C)N1CCC(COc2nc3ccsc3n3cccc23)CC1
18 | 90 |  |  |  | c1cc2c(OCC3CCCCN3)nc3ccsc3n2c1 (configuration not stated)
16 | 100 | 57.5 |  |  | c1cc2c(OCCCCN3CCCCC3)nc3ccsc3n2c1
0 | 91 |  |  |  | CCCN1CCCC(COc2nc3ccsc3n3cccc23)C1 (configuration not stated)
14 | 75 |  |  |  | c1cc2c(OCCCN3CCNCC3)nc3ccsc3n2c1
97 | 100 | 16.2 |  |  | CCCN1CCC(COc2nc3ccsc3n3cccc23)CC1
0 | 26 |  |  |  | c1cc2c(OC3CCNCC3)nc3ccsc3n2c1
0 | 100 | 58.9 |  |  | CN1CCC(COc2nc3ccsc3n3cccc23)CC1
12 | 18 |  |  |  | c1cc2c(OCCN3CCOCC3)nc3ccsc3n2c1
10 | 67 |  |  |  | CCCN1CCC(Oc2nc3ccsc3n3cccc23)CC1
0 | 13 |  |  |  | c1ccc(CN2CCN(CCOc3nc4ccsc4n4cccc34)CC2)cc1
0 | 0 |  |  |  | NCCOc1nc2ccsc2n2cccc12
9 | 7 |  |  |  | CNCCOc1nc2ccsc2n2cccc12
12 | 66 |  |  |  | CCCCN1CCN(CCOc2nc3ccsc3n3cccc23)CC1
8 | 74 |  |  |  | c1cc2c(OCC3CCNCC3)nc3ccsc3n2c1
32 | 95 | 8.71 |  |  | C=CCN1CCC(COc2nc3ccsc3n3cccc23)CC1
5 | 73 | 417 |  |  | c1cc2c(OCCN3CCCCC3)nc3ccsc3n2c1
15 | 100 | 74.1 |  |  | c1cc2c(OCCCN3CCCC3)nc3ccsc3n2c1
